Assay results from ChEMBL document CHEMBL4033800, “Further Developments of the Phenyl-Pyrrolyl Pentane Series of Nonsteroidal Vitamin D Receptor Modulators as Anticancer Agents” (J Med Chem, 2018).
Active and inactive are the calls of the source. The rule behind the calls is not given here.

What was measured:
MCF7 [1] = assay: Antiproliferative activity against human MCF7 cells after 48 hrs by MTT assay; assay type: functional, cell-based; settings: MCF7, 48 h
Caco-2 = assay: Antiproliferative activity against human Caco2 cells after 48 hrs by MTT assay; assay type: functional, cell-based; settings: Caco-2, 48 h
HepG2 [2] = assay: Antiproliferative activity against human HepG2 cells after 48 hrs by MTT assay; assay type: functional, cell-based; settings: HepG2, 48 h
L02 = assay: Antiproliferative activity against human L02 cells after 48 hrs by MTT assay; assay type: cell-based; settings: L02, 48 h
Vitamin D3 receptor = target: T1, Vitamin D3 receptor (Homo sapiens, UniProt P11473); assay: Displacement of fluormone VDR red from human full length VDR after 4 hrs by fluorescence polarization assay
T1 sequence (P11473 whole entry): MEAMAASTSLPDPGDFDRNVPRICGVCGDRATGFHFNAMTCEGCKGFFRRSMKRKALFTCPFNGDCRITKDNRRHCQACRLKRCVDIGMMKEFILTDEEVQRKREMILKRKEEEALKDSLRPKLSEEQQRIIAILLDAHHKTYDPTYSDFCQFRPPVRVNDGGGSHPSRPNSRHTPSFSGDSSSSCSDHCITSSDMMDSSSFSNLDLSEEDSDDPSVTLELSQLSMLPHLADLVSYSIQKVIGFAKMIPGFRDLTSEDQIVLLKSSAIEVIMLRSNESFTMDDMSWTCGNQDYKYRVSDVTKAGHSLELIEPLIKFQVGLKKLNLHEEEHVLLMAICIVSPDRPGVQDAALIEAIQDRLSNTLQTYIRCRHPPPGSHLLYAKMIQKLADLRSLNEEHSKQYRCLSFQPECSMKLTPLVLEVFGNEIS

PC-3 = assay: Antiproliferative activity against human PC3 cells after 48 hrs by MTT assay; assay type: functional, cell-based; settings: PC-3, 48 h
MCF7 [3] = assay: Induction of cell cycle arrest in human MCF7 cells assessed as accumulation at G0/G1 phase at 1 uM after 24 hrs by propidium iodide-staining based flow cytometry (reference value: 56.03%); assay type: functional
MCF7 [4] = assay: Induction of apoptosis in human MCF7 cells assessed as late apoptotic cells at 1 uM after 24 hrs by Annexin V-FITC/propidium iodide-staining based flow cytometry (reference value: 0.062%); assay type: functional
MCF7 [5] = assay: Induction of apoptosis in human MCF7 cells assessed as early apoptotic cells at 1 uM after 24 hrs by Annexin V-FITC/propidium iodide-staining based flow cytometry (reference value: 1.74%); assay type: functional
MCF7 [6] = assay: Induction of apoptosis in human MCF7 cells assessed as viable cells at 1 uM after 24 hrs by Annexin V-FITC/propidium iodide-staining based flow cytometry (reference value: 98.2%); assay type: functional; settings: MCF7, 24 h, read-out: Activity
MCF7 [7] = assay: Induction of cell cycle arrest in human MCF7 cells assessed as accumulation at S phase at 1 uM after 24 hrs by propidium iodide-staining based flow cytometry (reference value: 31.55%); assay type: functional
MCF7 [8] = assay: Induction of cell cycle arrest in human MCF7 cells assessed as accumulation at G2/M phase at 1 uM after 24 hrs by propidium iodide-staining based flow cytometry (reference value: 12.41%); assay type: functional
MCF7 [9] = assay: Induction of apoptosis in human MCF7 cells assessed as necrotic cells at 1 uM after 24 hrs by Annexin V-FITC/propidium iodide-staining based flow cytometry (reference value: 0.031%); assay type: functional
Mus musculus [10] = assay: Hypercalcemic effect in ICR mouse at 0.5 to 5 mg/kg/day, ip administered for 7 days measured on day 8 post-dose by MTB-based assay relative to control; assay type: ADME, organism-based; settings: in vivo, 168 h
In short: (§1)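 Mice were dosed i.p. over a 7-day period and serum calcium was then measured. Each dose level was compared with a vehicle-treated control group (saline cited as the comparator). Data are mean ± SEM, n = 6 per group. Significance versus vehicle was reported at p < 0.05, 0.01 and 0.001.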

[11] = target: T2, Vitamin D3 receptor (Homo sapiens) (UniProt P11473); assay: Transactivation of human GAL4-fused VRD expressed in HEK293 cells co-transfected with human RXRalpha/VDRE after 24 hrs by dual luciferase reporter gene assay; assay type: cell-based
T2 sequence (whole entry): T1 sequence (P11473 whole entry)

HepG2 [12] = assay: Induction of cell cycle arrest in human HepG2 cells at 1 uM after 24 hrs by propidium iodide-staining based flow cytometry; assay type: functional
Mus musculus [13] = assay: Hypercalcemic effect in ICR mouse at 30 mg/kg/day, ip administered for 7 days measured on day 8 post-dose by MTB-based assay relative to control; assay type: ADME, organism-based; settings: in vivo, 168 h; in short: as §1
MCF7 [14] = assay: Induction of apoptosis in human MCF7 cells xenografted in BALB/c nude mouse at 10 mg/kg, ip administered every other day by TUNEL assay; assay type: functional, organism-based
In short: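 Apoptosis in MCF7 orthotopic tumor sections from nude mice given 10 mg/kg i.p. was scored by TUNEL staining.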

MCF7 [15] = assay: Antitumor activity against human MCF7 cells xenografted in BALB/c nude mouse assessed as tumor growth inhibition at 10 mg/kg, ip administered every other day; assay type: functional, organism-based
In short: (§2)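 MCF7 cells transplanted orthotopically into the breast of athymic nude mice. Dosing at 10 mg/kg i.p. in vehicle of polyoxyethylated castor oil/ethanol/saline 1:1:18, with vehicle and saline control groups. Body weight, tumor volume and serum calcium followed.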

Mus musculus [16] = assay: Toxicity in BALB/c nude mouse xenografted with human MCF7 cells assessed increase in serum calcium levels at 10 mg/kg, ip administered every other day relative to control; assay type: organism-based; settings: in vivo; in short: as §2
[17] = Drug uptake in human MCF7 cells at 1 uM after 30 mins by HPLC analysis; assay type: ADME, cell-based; settings: mcf7, 0.5 h
In short: (§3)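 MCF7 cells were given 1 µM compound in medium with 10% FBS for 10 or 30 min. Cells and medium were extracted separately with chloroform/methanol (3:1, v/v) and analysed by HPLC. Mean ± SEM, n = 3.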

Mus musculus [18] = assay: Toxicity in BALB/c nude mouse xenografted with human MCF7 cells assessed as change in body weight at 10 mg/kg, ip administered every other day relative to control; assay type: organism-based; settings: in vivo; in short: as §2
[19] = Drug uptake in human MCF7 cells at 1 uM after 10 mins by HPLC analysis; assay type: ADME, cell-based; settings: mcf7, 10 min; in short: as §3

Structure (SMILES)	IC50 (MCF7 [1])	IC50 (Caco-2)	IC50 (HepG2 [2])	IC50 (L02)	IC50 (Vitamin D3 receptor)	IC50 (PC-3)	Activity (MCF7 [3])	Activity (MCF7 [4])	Activity (MCF7 [5])	viability at 1 µM (MCF7 [6])	Activity (MCF7 [7])	Activity (MCF7 [8])	Activity (MCF7 [9])	Activity (Mus musculus [10])	further results
CCn1c(C(=O)NCC#N)ccc1C(CC)(CC)c1ccc(OCCC(O)(CC)CC)c(C)c1	> 50 µM	> 50 µM	> 50 µM	> 50 µM	0.825 µM	17.8 µM	–	–	–	–	–	–	–	–	–
Cc1cc(C2(c3ccc(OCC(=O)C(C)(C)C)c(C)c3)CCCCC2)ccc1OCC(=O)C(C)(C)C	–	–	–	–	–	–	59.74%	2.53%	8.2%	88.9%	28.85%	11.41%	0.33%	–	–
CCn1c(C(=O)N(C)CC(=O)O)ccc1C(CC)(CC)c1ccc(OCCC(O)(CC)CC)c(C)c1	0.079 µM	2.74 µM	5.71 µM	2.15 µM	0.873 µM	2.25 µM	61.76%	3.66%	8.42%	87.8%	27.68%	10.57%	0.17%	Non-Toxic	Activity [11]: Dose-dependent effect; Activity (HepG2 [12]): Active
CCN(CC)CCNC(=O)c1ccc(C(CC)(CC)c2ccc(OCCC(O)(CC)CC)c(C)c2)n1CC	0.55 µM	1.63 µM	0.23 µM	2.29 µM	0.271 µM	3.35 µM	68.92%	2.81%	7.74%	89.2%	26.31%	4.77%	0.24%	Non-Toxic	Activity (Mus musculus [13]): Toxic; Activity (MCF7 [14]): Active; TGI (MCF7 [15]): Active; Activity (Mus musculus [16]): Non-Toxic; Drug uptake [17]: Active; Activity (Mus musculus [18]): Non-Toxic; Drug uptake [19]: Active
